The values that follow come from ChEMBL document CHEMBL3272245, “Potent reversible anticholinesterase agents. Bis- and mono-N-substituted benzoquinolinium halides” (J Med Chem, 1977).

Molecules are shown by their SMILES.

The target in test [1] is T1, Acetylcholinesterase (Electrophorus electricus, UniProt O42275). As to the kind of experiment: Reversible mixed-type inhibition of electric eel acetylcholinesterase using acetylcholine bromide as substrate by Lineweaver-Burk plot analysis.
Test [2] addresses T2, Butyrylcholinesterase (Equus caballus, UniProt Q9N1N9). Description: Reversible mixed-type inhibition of horse serum butyrylcholinesterase using acetylcholine bromide as substrate by Lineweaver-Burk plot analysis.
Test [3] addresses T2, Butyrylcholinesterase. Description: Reversible mixed-type inhibition of horse serum butyrylcholinesterase using acetylcholine bromide as substrate assessed as free enzyme-inhibitor complex by Lineweaver-Burk plot analysis.
Test [4] concerns the target T1, Acetylcholinesterase. As to the kind of experiment: Reversible mixed-type inhibition of electric eel acetylcholinesterase using acetylcholine bromide as substrate assessed as free enzyme-inhibitor complex by Lineweaver-Burk plot analysis.
Test [5] deals with T1, Acetylcholinesterase. Description: Mixed-type inhibition of electric eel acetylcholinesterase using acetylcholine bromide as substrate by Lineweaver-Burk plot analysis.
Test [6] concerns the target T2, Butyrylcholinesterase. As to the kind of experiment: Mixed-type inhibition of horse serum butyrylcholinesterase using acetylcholine bromide as substrate by Lineweaver-Burk plot analysis.
The target of test [7] is T1, Acetylcholinesterase. Description: Mixed-type inhibition of electric eel acetylcholinesterase using acetylcholine bromide as substrate assessed as free enzyme-inhibitor complex by Lineweaver-Burk plot analysis.
Test [8] concerns the target T2, Butyrylcholinesterase. As to the kind of experiment: Mixed-type inhibition of horse serum butyrylcholinesterase using acetylcholine bromide as substrate assessed as free enzyme-inhibitor complex by Lineweaver-Burk plot analysis.
The target in test [9] is T2, Butyrylcholinesterase. Description: Reversible competitive inhibition of horse serum butyrylcholinesterase using acetylcholine bromide as substrate assessed as free enzyme-inhibitor complex by Lineweaver-Burk plot analysis.
Test [10] has as its target T1, Acetylcholinesterase. As to the kind of experiment: Reversible competitive inhibition of electric eel acetylcholinesterase using acetylcholine bromide as substrate assessed as free enzyme-inhibitor complex by Lineweaver-Burk plot analysis.
The target of test [11] is T1, Acetylcholinesterase. As to the kind of experiment: Mixed-type inhibition of electric eel acetylcholinesterase using acetylcholine bromide as substrate assessed as […] by Lineweaver-Burk plot analysis. In short, it runs like this: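 Electric eel electric-organ acetylcholinesterase (0.1 unit per 10 mL reaction) added to five inhibitor concentrations each mixed with acetylcholine bromide, e.g. 0.1, 0.15, 0.25, 0.4, 0.8 mM final. Initial hydrolysis rates over 4 min at 25 °C by pH-stat titration. Lineweaver-Burk analysis; Km from inhibitor-free runs.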

T1 sequence (O42275 whole entry): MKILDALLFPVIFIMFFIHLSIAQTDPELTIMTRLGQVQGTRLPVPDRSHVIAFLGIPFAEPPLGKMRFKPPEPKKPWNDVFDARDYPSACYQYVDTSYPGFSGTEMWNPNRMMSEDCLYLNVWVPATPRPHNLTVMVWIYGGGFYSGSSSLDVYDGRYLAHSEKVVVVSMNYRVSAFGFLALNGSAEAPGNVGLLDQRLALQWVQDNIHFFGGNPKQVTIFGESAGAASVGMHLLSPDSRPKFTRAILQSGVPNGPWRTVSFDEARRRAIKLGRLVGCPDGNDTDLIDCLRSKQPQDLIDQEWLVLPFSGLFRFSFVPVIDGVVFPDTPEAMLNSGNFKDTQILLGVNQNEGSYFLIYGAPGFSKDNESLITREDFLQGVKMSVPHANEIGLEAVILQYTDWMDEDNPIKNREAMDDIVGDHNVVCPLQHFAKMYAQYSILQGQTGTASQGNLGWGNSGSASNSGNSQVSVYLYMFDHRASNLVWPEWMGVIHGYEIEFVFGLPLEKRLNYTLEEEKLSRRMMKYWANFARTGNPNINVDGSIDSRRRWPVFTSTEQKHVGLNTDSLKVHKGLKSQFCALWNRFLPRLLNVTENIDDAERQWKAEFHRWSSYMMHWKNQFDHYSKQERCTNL
T2 sequence (Q9N1N9 whole entry): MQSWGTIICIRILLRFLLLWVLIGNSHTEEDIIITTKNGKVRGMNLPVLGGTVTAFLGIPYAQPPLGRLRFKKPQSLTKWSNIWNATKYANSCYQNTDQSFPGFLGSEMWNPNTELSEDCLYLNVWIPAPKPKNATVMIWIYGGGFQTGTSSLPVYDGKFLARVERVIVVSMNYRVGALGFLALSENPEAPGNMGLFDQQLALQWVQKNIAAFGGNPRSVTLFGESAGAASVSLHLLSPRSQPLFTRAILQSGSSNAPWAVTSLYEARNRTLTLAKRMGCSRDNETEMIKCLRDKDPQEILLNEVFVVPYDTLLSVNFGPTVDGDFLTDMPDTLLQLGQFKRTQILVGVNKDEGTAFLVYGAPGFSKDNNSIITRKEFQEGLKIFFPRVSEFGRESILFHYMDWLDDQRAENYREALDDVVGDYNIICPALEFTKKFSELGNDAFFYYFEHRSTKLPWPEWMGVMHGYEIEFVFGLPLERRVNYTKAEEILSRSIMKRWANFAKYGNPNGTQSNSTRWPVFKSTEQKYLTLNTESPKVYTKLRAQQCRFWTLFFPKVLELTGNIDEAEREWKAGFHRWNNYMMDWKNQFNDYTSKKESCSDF

With `c1ccc2c(c1)cc1ccccc1[n+]2CCCCCC[n+]1c2ccccc2cc2ccccc21`, the Ki (as a rule, the equilibrium dissociation constant of an inhibitor or competing ligand from its target) is 0.0021 µM on Acetylcholinesterase [1], 0.024 µM at Butyrylcholinesterase [2], 0.0073 µM at Butyrylcholinesterase [3] and 0.0021 µM on Acetylcholinesterase [4].
As for `C[N+](C)(CCCCCC[N+](C)(C)Cc1ccc(-c2ccccc2)cc1)Cc1ccc(-c2ccccc2)cc1`, the Ki turned out to be 120 µM on Acetylcholinesterase [5], 7.9 µM at Butyrylcholinesterase [6], 39 µM on Acetylcholinesterase [7] and 1.5 µM at Butyrylcholinesterase [8].
On to `c1ccc2c(c1)c[n+](CCCCCC[n+]1cc3ccccc3c3ccccc31)c1ccccc21`, for which the Ki at Acetylcholinesterase [1] came to 0.0066 µM; at Butyrylcholinesterase [2], 0.091 µM; on Butyrylcholinesterase [3] it was 0.027 µM; at Acetylcholinesterase [4], 0.0066 µM.
Turning to `c1ccc2c(c1)ccc1c2ccc[n+]1CCCCCC[n+]1cccc2c3ccccc3ccc21`, the inhibition constant Ki at Acetylcholinesterase [1] worked out at 0.072 µM; at Butyrylcholinesterase [2], 1.5 µM; on Butyrylcholinesterase [3] it was 0.36 µM; on Acetylcholinesterase [4] it was 0.01 µM.
Take `c1ccc2c(c1)c[n+](Cc1ccc(C[n+]3cc4ccccc4c4ccccc43)cc1)c1ccccc21`: the Ki is 0.71 µM at Acetylcholinesterase [1], 0.23 µM at Butyrylcholinesterase [2], 0.057 µM at Butyrylcholinesterase [3] and 0.18 µM on Acetylcholinesterase [4].
Take `C[n+]1cc2ccccc2c2ccccc21`: the inhibition constant (Ki) was 25.5 µM on Acetylcholinesterase [1], 6.4 µM on Butyrylcholinesterase [2], 1.1 µM at Butyrylcholinesterase [3] and 5.6 µM on Acetylcholinesterase [4].
Regarding `CCC[n+]1cc2ccccc2c2ccccc21`, the Ki at Acetylcholinesterase [1] turned out to be 13.6 µM; on Butyrylcholinesterase [2], 7.5 µM; on Butyrylcholinesterase [3], 1.3 µM; at Acetylcholinesterase [4], 3.2 µM.
In the same order, the values of `CC(C)[n+]1cc2ccccc2c2ccccc21` are 97 µM, 4.8 µM, 1.5 µM and 22 µM.
In the same order, the values of `CCCCCC[n+]1cc2ccccc2c2ccccc21` are 1.8 µM, 0.9 µM, 0.12 µM and 0.53 µM.
Consider `c1ccc(C[n+]2cc3ccccc3c3ccccc32)cc1`, for which the Ki on Acetylcholinesterase [1] came out at 0.95 µM; on Butyrylcholinesterase [2], 0.26 µM; at Butyrylcholinesterase [3], 0.061 µM; at Acetylcholinesterase [4], 0.25 µM.
In the same order, the values of `c1ccc(CC[n+]2cc3ccccc3c3ccccc32)cc1` are 0.78 µM, 0.31 µM, 0.054 µM and 0.28 µM.
On to `OCC[n+]1cc2ccccc2c2ccccc21`, for which the Ki at Acetylcholinesterase [1] turned out to be 45 µM; on Butyrylcholinesterase [2], 98.4 µM; at Butyrylcholinesterase [3], 37 µM; on Acetylcholinesterase [4], 31 µM.
In the same order, the values of `O=C(O)C[n+]1cc2ccccc2c2ccccc21` are 72.4 µM, 86 µM, 41 µM and 12 µM.
For `CC(=O)OCC[n+]1cc2ccccc2c2ccccc21`, the Ki came to 0.12 µM on Butyrylcholinesterase [9] and 0.38 µM at Acetylcholinesterase [10].
`C[n+]1cccc2c3ccccc3ccc21`: the Ki at Acetylcholinesterase [1] turned out to be 25.4 µM; on Butyrylcholinesterase [2], 34 µM; at Butyrylcholinesterase [3] it was 5.4 µM; on Acetylcholinesterase [4], 8.9 µM.
In the same order, the values of `c1ccc(C[n+]2cccc3c4ccccc4ccc32)cc1` are 37.4 µM, 5.6 µM, 0.86 µM and 9.3 µM.
In the same order, the values of `c1ccc(CC[n+]2cccc3c4ccccc4ccc32)cc1` are 18.5 µM, 4.9 µM, 0.92 µM and 1.8 µM.
In the same order, the values of `OCC[n+]1cccc2c3ccccc3ccc21` are 160 µM, 210 µM, 79 µM and 83 µM.
For the compound `CC(=O)OCC[n+]1cccc2c3ccccc3ccc21`, the Ki at Butyrylcholinesterase [9] is 0.82 µM; on Acetylcholinesterase [10] it was 0.95 µM.
On to `C[n+]1cccc2ccc3ccccc3c21`, for which the Ki at Acetylcholinesterase [1] is 140 µM; at Butyrylcholinesterase [2] it was 230 µM; at Butyrylcholinesterase [3], 32 µM; on Acetylcholinesterase [4], 18 µM.
`OCC[n+]1cccc2ccc3ccccc3c21`: the Ki at Acetylcholinesterase [1] was 360 µM; at Butyrylcholinesterase [2] it was 410 µM; at Butyrylcholinesterase [3] it was 110 µM; on Acetylcholinesterase [4], 150 µM.
Consider `C[n+]1c2ccccc2cc2ccccc21`, for which the inhibition constant Ki at Acetylcholinesterase [1] was found to be 2.8 µM; on Butyrylcholinesterase [2], 1.7 µM; at Butyrylcholinesterase [3] it was 0.24 µM; on Acetylcholinesterase [4] it was 0.5 µM.
In the same order, the values of `OCC[n+]1c2ccccc2cc2ccccc21` are 9.6 µM, 7.2 µM, 1.3 µM and 2.9 µM.
For the compound `CC(=O)OCC[n+]1c2ccccc2cc2ccccc21`, the Ki at Butyrylcholinesterase [9] was found to be 0.011 µM; at Acetylcholinesterase [10], 0.021 µM.
In the case of `CC(=O)OCC[n+]1ccccc1`, the Ki stood at 0.011 µM at Butyrylcholinesterase [9]; 320 µM on Acetylcholinesterase [7]; 120 µM on Butyrylcholinesterase [3]; 0.021 µM on Acetylcholinesterase [10]; 320 µM at Acetylcholinesterase [4]; 120 µM at Butyrylcholinesterase [8].
As to `c1cc[n+](CCCCCC[n+]2ccccc2)cc1`, the Ki at Acetylcholinesterase [11] turned out to be 16000 µM; at Butyrylcholinesterase [6], 620 µM; at Butyrylcholinesterase [8], 120 µM.
Take `C[N+](C)(CCCCCC[N+](C)(C)C1c2ccccc2-c2ccccc21)C1c2ccccc2-c2ccccc21` [HEXAFLUORENIUM BROMIDE]: the Ki on Acetylcholinesterase [1] came out at 1.3 µM; at Butyrylcholinesterase [2], 0.89 µM; at Butyrylcholinesterase [3], 0.34 µM; on Acetylcholinesterase [4], 1.3 µM.
